PGC1a acetyl inh: modulators of PGC1a acetylation | inhibition, % at 15.6 µM | 350,000 tested, 0.17% active | AID 651687 | U2OS PGC1a acetylation, AlphaScreen anti-acetyl-lysine; with virally co-expressed GCN5 acetyltransferase;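 active = every replicate shows inhibition of at least 40%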;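 note: 0% = neutral control wells and 100% = positive control wells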
Cneo AK release: Cryptococcus neoformans lysis via adenylate kinase release; C. neoformans lysis, adenylate kinase release luminescence, 4 h; normalised: neutral wells 0, clomiphene wells 100; lysis activity, % at 15 µM; 360,000 tested, 0.2% active; AID 651654;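 active = mean lysis activity across replicates of at least 80%, whatever share of replicates individually reach that level; inactive = mean lysis activity below 80%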
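Material – Cryptococcus neoformans yeast cells · Quantity – 5 × 10^6 yeast cells/mL · Buffer or medium – YPD medium · Compound – single dose · Timing – 4 h static compound exposure, 37 °C, read 1 h post-reagent · Signal – adenylate kinase release luminescence · Read-out basis – lysis from increased AK signal · Benchmarks – Clomiphene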
C2C12 statin: protects C2C12 myotubes from simvastatin toxicity | ATP luminescence, 48 h; scaled: DMSO 0, geranylgeraniol control 100 | rescue of ATP level, % at 7.49 µM | 330,000 tested, 0.78% active;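 active = mean ATP rescue above about 67%, or every replicate alone reaching that limit, limit read from the data, passing the limit was not always enough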;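 note: myotubes were challenged with 10 µM simvastatin during compound exposure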
SIRT5 inh: inhibitors of human sirtuin-5 desuccinylase. 330,000 tested, 1.1% active. AID 652115. Q9NXA8. inhibition, % at 15 µM. Purified SirT5, succinyl-peptide AMC, trypsin-coupled fluorescence; in the data active = inhibition above about 15%
Target sequence (Q9NXA8 whole entry, looked up): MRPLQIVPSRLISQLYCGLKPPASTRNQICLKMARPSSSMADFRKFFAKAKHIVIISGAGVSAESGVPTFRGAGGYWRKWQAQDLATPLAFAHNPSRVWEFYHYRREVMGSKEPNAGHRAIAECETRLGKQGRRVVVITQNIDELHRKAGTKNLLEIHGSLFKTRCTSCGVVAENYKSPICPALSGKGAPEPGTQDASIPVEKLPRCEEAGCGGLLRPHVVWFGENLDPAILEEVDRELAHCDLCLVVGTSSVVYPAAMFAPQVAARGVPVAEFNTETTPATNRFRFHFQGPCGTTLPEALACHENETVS
S100A4 inh HTS: S100A4-myosin IIA interaction inhibition; AID 652163; S100A4/TAMRA-MyoIIA peptide fluorescence polarization; inhibition, % at 10.7 µM; 360,000 tested, 0.14% active;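 active = mean inhibition of at least 70% across replicates, with every replicate also reaching that level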
Target sequence (P26447 whole entry, looked up): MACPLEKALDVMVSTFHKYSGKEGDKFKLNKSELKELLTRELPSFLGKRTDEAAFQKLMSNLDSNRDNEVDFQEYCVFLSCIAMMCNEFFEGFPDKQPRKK
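Material: human S100A4 monomer with TAMRA-labelled myosin IIA peptide; buffer or medium: HEPES pH 7.2 with CaCl2, KCl, NaCl, DTT, Triton; compound dosing: one concentration per compound; schedule: 5 min incubation before reading; benchmarks: neutral control DMSO, positive control TFP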
rRNA inh HTS: selective bacterial rRNA inhibition in E. coli; 350,000 tested, 1.6% active; E. coli WT GFP vs humanized-ribosome RFP mutants, fluorescence, 24 h; hits give low values; DMSO median 0, no signal -100; AID 720706; GFP signal change (wild-type ribosome), % (test concentration not listed);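 active = significant combined selectivity score with lowered wild-type GFP, culture density cut under 30%, mutant RFP and density less affected; inactive = any of these conditions unmet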
An asterisk follows results filed as active; nt = not tested or not shown. Sampled rows, rich in hits. Any-hit rate of the full collection: about 3%.

SMILES	PGC1a acetyl inh	Cneo AK release	C2C12 statin	SIRT5 inh	S100A4 inh HTS	rRNA inh HTS
Cc1ccc(NC(=O)c2cccc3cccnc23)cc1	nt	-2	-4	1	-4	-16
C[C@@H](O)C#Cc1ccc2c(c1)O[C@H](CN(C)CC1CC1)[C@@H](C)CN([C@@H](C)CO)S2(=O)=O	-18	nt	-3	nt	nt	0
Nc1cc(=O)[nH]c(N)n1	-1	-2	6	3	5	-13*
CC(C)(C)[S@](=O)N1Cc2cc(C(=O)N3CCCCC3)nc(-c3cccc(C4=CCCC4)c3)c2[C@@H]1CCO	-11	nt	nt	nt	-49	-1
O=C(Oc1ccc[nH]c1=O)c1cc([N+](=O)[O-])cc([N+](=O)[O-])c1	53*	0	0	-2	-1	1
C[C@@H]1CN([C@H](C)CO)C(=O)c2cc(NS(=O)(=O)c3ccccc3)ccc2O[C@@H](C)CCCCO[C@H]1CN(C)Cc1ccc(C(F)(F)F)cc1	5	-11	nt	19*	-12	-16
COCC#Cc1ccc([C@@H]2[C@H](CO)N3CCCCN(S(=O)(=O)c4ccccc4F)C[C@@H]23)cc1	2	2	-28	-3	-4	4
O=C1C=CC(=O)N1c1ccc2c(c1)Cc1cc(F)ccc1-2	8	2	2	-2	-3	nt
C[C@H](CO)N1C[C@H](C)[C@H](CN(C)Cc2ccc(Cl)c(Cl)c2)Oc2ccc(NC(=O)CCCCCC(=O)Nc3ccccc3N)cc2C1=O	-1	0	-54	24*	-6	-9
COCCOC(=O)c1c(C)n(C)c2ccc(OC(=O)c3c(OC)cccc3OC)cc12	3	-2	-16	-1	-1	1
COc1cccc(CNc2ccccc2O)c1OCc1ccccc1F	-2	2	96*	-5	2	6
c1ccc(CSc2nc3ccccc3[nH]2)cc1	-12	-8	0	-5	-1	-22*
O=C(CN1C(=O)c2ccccc2C1=O)Nc1cccc(S(=O)(=O)Nc2ccccc2Cl)c1	nt	nt	nt	3	4	-26*
Cc1cc(Cl)ccc1OCCCC(=O)NN	1	1	5	-3	-1	3
CCCC#Cc1ccc2c(c1)O[C@H](CN(C)C(=O)Nc1ccc(OC)cc1)[C@@H](C)CN([C@@H](C)CO)S2(=O)=O	-6	-3	-17	18*	-8	4
O=C(CN1CCCCCC1)Nc1ccccc1Oc1ccccc1	1	1	5	-4	7	-41*
COc1ccc(C)cc1NC(=O)C1CCN(S(C)(=O)=O)CC1	3	-1	-2	-3	3	8
CC1=Nc2ccccc2/C1=C/c1c(N)n2c(S(=O)(=O)C(C)C)nsc2nc1=O	-2	4	7	nt	2	-35
O=C(NC1CCCC1)C(c1ccsc1)N(Cc1ccco1)C(=O)Cc1cccs1 (stereo not drawn)	-22	-2	118*	nt	nt	nt
COc1cccc(C(=O)Nc2ccc3c(c2)OC[C@@H](C)N(C(=O)C2CC2)C[C@@H](C)[C@H](OC)CN(C)C3=O)c1	5	-12	1	2	-15	-5
COc1cccc(-c2ccc([C@@H]3[C@@H](CO)N4C(=O)CN(C(=O)C5CCOCC5)C[C@@H]34)cc2)c1	-11	nt	nt	7	40	1
Clc1cccc(-c2noc3ncnc(Nc4ccc5c(c4)OCO5)c23)c1	2	-2	-34	-6	-1	-22*
C[C@H](CO)N1C[C@H](C)[C@H](CN(C)Cc2ccc(C(F)(F)F)cc2)OCCCC[C@H](C)Oc2ccc(NS(=O)(=O)c3ccccc3)cc2C1=O	1	-4	nt	15	9	-3
O=C(c1cccnc1)N1CCC(Oc2ccc(C(=O)N3CCCC(O)C3)cc2)CC1 (stereo not drawn)	7	111*	9	-6	8	9
CC(C)c1csc2nc3n(c(=O)c12)CCCCC3	-8	1	-3	-3	7	-33*
SMILES	PGC1a acetyl inh	Cneo AK release	C2C12 statin	SIRT5 inh	S100A4 inh HTS	rRNA inh HTS
Cc1ccc(/C=C2\Sc3ccccc3C2=O)s1	0	-3	87*	nt	nt	nt
COc1ccc(Cn2nnnc2C(c2ccccc2OC)N2CCC(C(N)=O)CC2)cc1 (stereo not drawn)	2	-1	100*	nt	nt	nt
CCCN(C(=O)C(NC(=O)c1ccccc1)C(C)C)c1c(N)n(Cc2ccccc2)c(=O)[nH]c1=O (stereo not drawn)	nt	0	10	-1	8	0
CN(C)CCCNC(=O)C[C@@H]1C=C[C@@H](NS(=O)(=O)c2ccccc2)[C@H](CO)O1	-2	15	6	-1	4	2
COc1cccc(NC(=O)N(C)C[C@@H]2Oc3ncc(C#Cc4ccc(F)cc4)cc3C(=O)N([C@@H](C)CO)C[C@H]2C)c1	0	16	72*	5	35	-4
COc1ccccc1-c1cnc2c(c1)C(=O)N([C@H](C)CO)C[C@@H](C)[C@H](CN(C)C(=O)c1ccncc1)O2	1	1	-11	-1	6	1
Cc1cccn2c(Nc3ccccc3)c(-c3ccccn3)nc12	-3	13	-14	-1	-3	-43*
COc1cccc(C(=O)Nc2ccc3c(c2)C(=O)N(C)C[C@H](OC)[C@H](C)CN(CCc2ccccc2)[C@@H](C)CO3)c1	-9	-3	7	13	5	-1
C[C@H](CO)N1C[C@H](C)[C@@H](CN(C)C(=O)CN2CCOCC2)Oc2ncc(-c3cncnc3)cc2C1=O	0	1	4	-2	5	9
CC(=O)Nc1ccc(NC(=O)Cn2nc([N+](=O)[O-])c(Br)c2C)cc1	6	nt	nt	0	18	9
Cn1cnc2c(NCc3ccco3)ncnc21	-9	-1	8	30*	0	2
CC(C)(C)CC(=O)NC(=S)NCCc1ccccc1	-29	100*	-22	0	8	-49
COc1cccc(NC(=O)C[C@H]2CC[C@@H]3[C@H](COc4ccc(NC(=O)C5CCCCC5)cc4C(=O)N3C)O2)c1	0	-2	18	nt	-11	0
CCOC(=O)C1CCN(C(=O)C2CCC(=O)N(Cc3cccc(C(F)(F)F)c3)C2)CC1 (stereo not drawn)	nt	-5	-5	-6	3	-1
O=C(Nc1ccc(S(=O)(=O)Nc2nccs2)cc1)c1cnc(Cl)c(Cl)c1	nt	nt	nt	8	5	-29*
CC(C)(C)c1cc(NCCCn2ccnc2)n2ncc(-c3ccccc3)c2n1	12	-15	nt	-2	1	-49*
Cc1ccc(S(=O)(=O)Nc2ccc3c(c2)C(=O)N([C@H](C)CO)C[C@@H](C)[C@@H](CN(C)S(=O)(=O)c2c(C)noc2C)O3)cc1	-8	0	-25	-5	4	0
CCCCNC(=O)CSc1nc2c(sc(=S)n2-c2cc(Cl)ccc2OC)c(=O)[nH]1	nt	-1	-3	-2	0	-2
COCC(=O)Nc1ccc2c(c1)OC[C@@H](C)N(CCc1ccccc1)C[C@@H](C)[C@H](OC)CN(C)C2=O	-7	-2	-5	31*	-4	-1
COC(=O)c1ccc(N)cc1O	-5	1	nt	nt	nt	nt

Screens from PubChem.
